The test system of one experiment is CXF1103. Briefly: In vitro cytotoxicity against human tumor xenograft CXF 1103 colorectal adenocarcinoma. Format: functional. The procedure, abridged:
(§1)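 Double-layer soft-agar clonogenic assay. Tumor cells come from human tumor xenografts serially passaged in nude mice. Cells are dispersed with collagenase 0.05%, DNase 0.07% and hyaluronidase 0.1% (37 °C, 30 min), sieved, and viability is checked by trypan blue. 20 000–200 000 cells go in 0.4% agar over a 0.7% agar base in IMDM with 20% FCS. Drug is overlaid continuously for at least 1 week.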

Experiment [1] addresses T1, M-phase inducer phosphatase 1 (Homo sapiens, UniProt P30304).
T1 sequence (P30304 whole entry): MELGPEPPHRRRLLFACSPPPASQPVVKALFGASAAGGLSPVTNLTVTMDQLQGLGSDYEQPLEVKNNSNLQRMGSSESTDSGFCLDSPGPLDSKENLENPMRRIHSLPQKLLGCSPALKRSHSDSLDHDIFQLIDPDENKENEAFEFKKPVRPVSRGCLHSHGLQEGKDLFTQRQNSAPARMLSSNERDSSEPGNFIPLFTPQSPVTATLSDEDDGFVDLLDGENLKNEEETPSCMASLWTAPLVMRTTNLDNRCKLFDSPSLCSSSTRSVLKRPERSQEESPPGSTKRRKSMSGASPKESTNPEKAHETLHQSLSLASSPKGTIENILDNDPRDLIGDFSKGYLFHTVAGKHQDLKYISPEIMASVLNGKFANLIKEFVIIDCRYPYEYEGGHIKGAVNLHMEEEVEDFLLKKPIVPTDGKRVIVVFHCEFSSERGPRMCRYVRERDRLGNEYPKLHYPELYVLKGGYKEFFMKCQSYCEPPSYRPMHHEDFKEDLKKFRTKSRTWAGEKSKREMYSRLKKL
Briefly: Inhibition of Cell division cycle 25 (Cdc25) phosphatase. The procedure, abridged:
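Enzyme is GST-human cdc25A fusion expressed in E. coli and purified on glutathione-agarose. Enzyme and DTT in Tris buffer are preincubated 15 min at 37 °C. The reaction starts with p-nitrophenyl phosphate (500 mM stock) and runs 60 min at 37 °C. Absorbance is read at 405 nm, and the no-enzyme blank is subtracted.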

For the next experiment, the system named is LXFL 529. Briefly: In vitro cytotoxicity against human tumor xenograft LXFL 529 Nonsmall cell lung carcinoma. The format is functional. The procedure, abridged:
as §1

Another experiment concerns MEXF989. Nature of the experiment: In vitro cytotoxicity against human tumor xenograft MEXF 989 melanoma. The format is functional. The procedure, abridged:
as §1

The subject of another experiment is OVXF1023 cell line. Nature of the experiment: In vitro cytotoxicity against human tumor xenograft OVXF1023 ovarian adenocarcinoma. Format: functional. A digest of the protocol: as §1
Another experiment concerns RXF 423. Nature of the experiment: In vitro cytotoxicity against human tumor xenograft RXF 423 renal cancer. Format: functional. The procedure, abridged:
as §1

A short description of experiment [2]: In vitro cytotoxic effect in 4 of 6 human tumor xenografts, LXFL, LXFS, MEXF and OVXF. The format is functional. A digest of the protocol:
as §1

In a further experiment the test system is LXFS538. Briefly: In vitro cytotoxicity against human tumor xenograft LXFS 538 small cell lung carcinoma. Format: functional. A digest of the protocol: as §1
Experiment [3] has as its system panel of six human tumor xenografts (Homo sapiens). Briefly: In vitro cytotoxicity in six human tumor xenografts.
For the next experiment, the system named is LXFL 529/ LXFS 538. Nature of the experiment: In vitro cytotoxicity in nonsmall cell lung carcinoma cell line LXFL 529 and small cell lung carcinoma cell line LXFS 538 human tumor xenografts. The format is functional. A digest of the protocol:
as §1

Experiment [4] can be described thus: In vitro cytotoxic effect in 1 of 6 human tumor xenografts, LXFS. Format: functional. The procedure, abridged: as §1
Experiment [5] is described as follows: In vitro cytotoxic effect in 0 of 6 human tumor xenografts. The format is functional. A digest of the protocol:
as §1

Experiment [6] deals with Cyclin-dependent kinase 1 (starfish). Nature of the experiment: Inhibition of Cell division cycle 2 (cdc2) kinase.
Experiment [7] is described as follows: In vitro cytotoxic effect in 2 of 6 human tumor xenografts, LXFE and RXF. The format is functional. Particulars: in the assay text read “LXFL” for “LXFE”. The procedure, abridged: as §1
Experiment [8] is described as follows: In vitro cytotoxic effect in 1 of 6 human tumor xenografts, RXF. The format is functional. A digest of the protocol:
as §1

Experiment [9] in a line: In vitro cytotoxic effect in 3 of 6 human tumor xenografts, LXFS, MEXF and RXF. The format is functional. The procedure, abridged:
as §1

The nature of experiment [10]: In vitro cytotoxic effect in 2 of 6 human tumor xenografts, LXFL and LXFS. The format is functional. A digest of the protocol:
as §1

Experiment [11] in a line: In vitro cytotoxic effect in 2 of 6 human tumor xenografts, LXFS and RXF. The format is functional. The procedure, abridged:
as §1

≈ marks a conversion by molar mass, not a printed value. Calls of active or inactive are those of the source. The rule behind the calls is not given here.

For the molecule `CCCCCCCCCCCCCCCCOP(=O)([O-])OCC[N+]1(C)CCCCC1`, the IC70 with CXF1103 is above 10 µg/mL; in the experiment with LXFL 529 it was 4.33 µg/mL (≈ 9.67 µM); with MEXF989, 4.64 µg/mL (≈ 10.4 µM); with OVXF1023 cell line, 7.8 µg/mL (≈ 17.4 µM); in the experiment on RXF 423 it was 10 µg/mL (≈ 22.3 µM); in the experiment with LXFS538, 1.9 µg/mL (≈ 4.23 µM). For the same molecule, in [1], the midpoint of inhibition, the IC50, lay at 460 µM. The Cytotoxicity result in [2] was “Weak activity”. Further, in experiment [3], the “Mean IC70” value is 5.6 µg/mL.

With `CCCCCCCCCCCCOCCOP(=O)([O-])OCC[N+]1(C)CCOCC1`, in [1], the IC50 was 610 µM. Also, the “Mean IC70” value in the experiment on LXFL 529/ LXFS 538 is above 10 µg/mL. The Cytotoxicity entry in [4] is “Weak activity”.

As to `CCCCCCCCCCCCCCOP(=O)([O-])OCC[N+]1(C)CCCCC1`, the IC50 in experiment [1] was 490 µM; in [6] it was above 1000 µM. Besides, in experiment [5], the NA entry is “inactive”. Besides, the “Mean IC70” value in [3] is above 10 µg/mL.

Take `CCCCCCCCCCCCCCCCOP(=O)([O-])OCC[N+](C)(C)C` [MILTEFOSINE]: the IC70 is above 10 µg/mL in the experiment with CXF1103; 9.57 µg/mL (≈ 23.5 µM) with LXFL 529; above 10 µg/mL with MEXF989; above 10 µg/mL in the experiment with OVXF1023 cell line; 2.75 µg/mL (≈ 6.76 µM) in the experiment with RXF 423; above 10 µg/mL with LXFS538. In experiment [1], this molecule had an IC50 of 25 µM. The Cytotoxicity entry in experiment [7] was “Weak activity”. Moreover, in [3], the “Mean IC70” value worked out at 8 µg/mL.

With `CCCCCCCCCCCCCCOCCOP(=O)([O-])OCC[N+]1(C)CCCCC1`, 300 µM corresponded to half-maximal inhibition in experiment [1] (IC50). In addition, in the experiment with LXFL 529/ LXFS 538, the “Mean IC70” value was above 10 µg/mL. In experiment [4], the Cytotoxicity result was “Weak activity”.

The molecule `CCCCCCCCCCCCOP(=O)([O-])OCC[N+]1(C)CCOCC1` showed an IC50 in experiment [1] of 500 µM. Further, in experiment [5], the NA entry is “inactive”. Also, the “Mean IC70” value in [3] is above 10 µg/mL.

On to `CCCCCCCCCCCCCCCCOP(=O)([O-])OCC[N+]1(C)CCOCC1`, for which, in experiment [1], the IC50 came out at 40 µM. In addition, the Cytotoxicity result in experiment [8] is “Weak activity”. For the same molecule, the “Mean IC70” value in [3] is above 10 µg/mL.

`CCCCCCCCCCCCCCCCOCCOP(=O)([O-])OCC[N+]1(C)CCOCC1`: the IC70 is above 10 µg/mL with CXF1103; 10.4 µg/mL (≈ 21 µM) in the experiment with LXFL 529; 8.76 µg/mL (≈ 17.7 µM) in the experiment on MEXF989; above 10 µg/mL with OVXF1023 cell line; 4.76 µg/mL (≈ 9.64 µM) in the experiment on RXF 423; 5.12 µg/mL (≈ 10.4 µM) in the experiment with LXFS538. Further, the IC50 in [1] was found to be 1000 µM. In addition, in the experiment on LXFL 529/ LXFS 538, the “Mean IC70” value stood at 7.8 µg/mL. In addition, in [9], the Cytotoxicity result was “Weak activity”.

`CCCCCCCCCCCCCCOP(=O)([O-])OCC[N+]1(C)CCOCC1` had a half-maximal inhibitory concentration (IC50) in experiment [1] of 290 µM. Besides, the Cytotoxicity result in [8] is “Weak activity”. Moreover, the “Mean IC70” value in experiment [3] was above 10 µg/mL.

With `CCCCCCCCCCCCCCCCOCCOP(=O)([O-])OCC[N+]1(C)CCCCC1`, the IC70 in the experiment on CXF1103 was above 10 µg/mL; in the experiment on LXFL 529 it was 5.38 µg/mL (≈ 10.9 µM); in the experiment on MEXF989, above 10 µg/mL; in the experiment with OVXF1023 cell line, above 10 µg/mL; in the experiment on RXF 423 it was 10 µg/mL (≈ 20.3 µM); with LXFS538, 4.54 µg/mL (≈ 9.23 µM). This molecule also came in with an IC50 in experiment [1] of 100 µM. In the experiment on LXFL 529/ LXFS 538, the “Mean IC70” value is 7.9 µg/mL. For the same molecule, the Cytotoxicity entry in experiment [10] is “Weak activity”.

In the case of `CCCCCCCCCCCCCCOCCOP(=O)([O-])OCC[N+]1(C)CCOCC1`, the IC70 in the experiment on CXF1103 is above 10 µg/mL; in the experiment on LXFL 529, 10 µg/mL (≈ 21.5 µM); with MEXF989, above 10 µg/mL; in the experiment with OVXF1023 cell line, above 10 µg/mL; with RXF 423, 6.74 µg/mL (≈ 14.5 µM); in the experiment on LXFS538, 5.85 µg/mL (≈ 12.6 µM). 380 µM corresponded to half-maximal inhibition in [1] (IC50). Further, the “Mean IC70” value in the experiment on LXFL 529/ LXFS 538 turned out to be 8.6 µg/mL. Moreover, the Cytotoxicity result in [11] was “Weak activity”.

With `CCCCCCCCCCCCOP(=O)([O-])OCC[N+]1(C)CCCCC1`, the IC50 in [1] is above 1000 µM. Further, in experiment [4], the Cytotoxicity entry is “Weak activity”. The “Mean IC70” value in experiment [3] was above 10 µg/mL.

(Values after ChEMBL document CHEMBL1129359, “Alkyl and alkoxyethyl antineoplastic phospholipids” (J Med Chem, 1996).)
